Published values from different studies.
Lines come from different studies, so protocols differ.
Target: Calcium/calmodulin-dependent protein kinase type 1G (CAMK1G, Homo sapiens, UniProt Q96NX5)

| Compound | observed | action | technique | tested at | quantity | result |
| --- | --- | --- | --- | --- | --- | --- |
| Cc1ccc(C(=O)Nc2ccc(CN3CCN(C)CC3)c(C(F)(F)F)c2)cc1C#Cc1cnc2cccnn12 | cell-free assay | – | – | 23.5 nM | remaining signal | 95% |
| O=C(NCCCC1CCCCC1)c1ccc(CNC(=O)c2cnn(-c3ccccc3)c2C(F)(F)F)cc1 | cell-free assay | – | competition with immobilised ligand | 0.1 µM | remaining binding | 100% |
| COc1cc(Cl)c(C(=O)N[C@@H](CN[C@H]2CC[C@@H](N)CC2)Cc2ccc(C#N)cc2)cc1-c1ccc(CN[C@H](C)c2ccc(C)cc2)o1 | enzyme activity | inhibitor | – | 1 µM | remaining activity | 99% |
| COc1cc2c(Nc3ccc(Br)cc3F)ncnc2cc1OCC1CCN(C)CC1 | cell-free assay | – | – | 0.5 µM | remaining signal | 101% |
| Cc1sc(C(=O)NC2COC2)cc1-n1cc(NC(=O)Nc2c(F)cccc2Cl)cn1 | enzyme activity | inhibitor | – | 10 µM | remaining activity | 93.1% |
| CO[C@@H](C)c1c(Nc2ccc([C@@H](N(C)C(=O)C3CCS(=O)(=O)CC3)C(F)(F)F)cc2)cnc2cc(Cl)nn12 | cell-free assay | – | competition with immobilised ligand | 1 µM | remaining binding | 100% |
| CC(C)(O)[C@H]1CC[C@H](Nc2ccc3ncc(-c4cccc(C(F)(F)F)c4)n3n2)CC1 | enzyme activity | inhibitor | – | 1 µM | remaining activity | 81.6% |
| Nc1ncnc2occ(-c3ccc(NC(=O)Nc4cc(C(F)(F)F)ccc4F)cc3)c12 | cell-free assay | – | – | 20 µM | remaining signal | 41% |
| c1ccc(N2CCN(Cc3nc4ccccc4[nH]3)CC2)nc1 | cell-free assay | – | competition with immobilised ligand | 1 µM | remaining binding | 100% |
| N#CCCc1ccc2c(c1)-c1[nH]c3ccc([N+](=O)[O-])cc3c1CC(=O)N2 | cell-free assay | – | – | 0.5 µM | remaining signal | 103% |
| O=C(Nc1cnn(-c2csc(C(=O)NC3COC3)c2)c1)Nc1ccccc1Cl | enzyme activity | inhibitor | – | 5 µM | remaining activity | 94.2% |
| CN1CC(Oc2cnc(C#N)cc2-c2ccn3nc(NC(=O)C4CC4)cc3c2)C1 | enzyme activity | inhibitor | – | 1 µM | inhibition | -1% |
| O=C1Nc2ccc(Cl)cc2C1=Cc1cc(Cl)c(O)c(Cl)c1 | cell-free assay | – | – | 0.5 µM | remaining signal | 96.6% |
| Cc1cc(NC(=O)c2cccc3cc(-c4cccc5[nH]nc(N)c45)ccc23)ccc1F | enzyme activity | inhibitor | – | 0.1 µM | activity vs control | 102% |
| O=C1NC(c2ccccn2)Sc2ccccc21 (stereo not drawn) | cell-free assay | – | competition with immobilised ligand | 1 µM | remaining binding | 100% |
